Screening results (PubChem BioAssay)
Sampled rows, rich in hits. Any-hit rate of the full collection: about 2.3%.
TRPC4 PAM = TRPC4 (mouse) allosteric potentiation | 0.42% of 310,000 active | Q9QUQ5 | AID 2227 | B-score at 10 µM | HEK293 TRPC4beta/mu-opioid, DAMGO EC20, Fluo-4 Ca2+ flux; hits give high values;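 active = B-score of calcium response area above 5 SD of library B-scores, with initial fluorescence ratio within 5 SD of library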;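 also: B-score of integrated fluorescence ratio over time as area under calcium response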
TRPC6 activator = activates the mouse TRPC6 cation channel. Q61143. HEK293-TRPC6 membrane potential dye fluorescence; hits give high values. B-score at 10 µM. 0.13% of 310,000 active. AID 2550;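 active = B-score of the integrated fluorescence ratio above library mean plus 3 SD, and starting fluorescence ratio within library mean plus 5 SD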;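 also: higher score means more depolarization so channel activation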
Target sequence (Q61143 whole entry, looked up): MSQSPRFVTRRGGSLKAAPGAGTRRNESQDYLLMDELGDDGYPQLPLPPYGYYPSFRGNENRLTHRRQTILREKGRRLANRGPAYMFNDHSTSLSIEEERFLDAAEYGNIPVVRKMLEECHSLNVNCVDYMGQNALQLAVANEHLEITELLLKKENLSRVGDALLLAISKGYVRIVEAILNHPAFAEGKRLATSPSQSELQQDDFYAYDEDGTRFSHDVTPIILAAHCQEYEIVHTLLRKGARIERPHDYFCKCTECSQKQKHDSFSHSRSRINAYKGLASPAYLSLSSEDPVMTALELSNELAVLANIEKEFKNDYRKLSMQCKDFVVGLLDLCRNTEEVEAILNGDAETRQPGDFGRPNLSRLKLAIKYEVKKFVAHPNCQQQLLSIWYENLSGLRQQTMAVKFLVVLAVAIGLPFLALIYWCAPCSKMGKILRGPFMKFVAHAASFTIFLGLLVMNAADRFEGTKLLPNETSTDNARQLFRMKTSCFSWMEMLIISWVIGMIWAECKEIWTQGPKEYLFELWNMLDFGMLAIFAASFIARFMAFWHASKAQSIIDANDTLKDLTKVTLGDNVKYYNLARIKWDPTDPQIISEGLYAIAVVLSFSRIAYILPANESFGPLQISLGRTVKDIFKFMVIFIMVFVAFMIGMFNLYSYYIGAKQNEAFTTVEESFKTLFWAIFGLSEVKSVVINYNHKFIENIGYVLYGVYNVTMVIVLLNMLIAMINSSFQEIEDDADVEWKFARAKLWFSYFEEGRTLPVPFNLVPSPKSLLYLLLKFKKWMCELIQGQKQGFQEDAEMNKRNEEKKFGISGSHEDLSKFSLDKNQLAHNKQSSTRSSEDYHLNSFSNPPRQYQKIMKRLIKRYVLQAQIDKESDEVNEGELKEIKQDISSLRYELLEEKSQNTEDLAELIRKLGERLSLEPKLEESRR
TRPC6 inhibitor = mouse TRPC6 channel inhibition; HEK293-TRPC6, membrane potential dye, ACh-evoked depolarization; hits give low values; B-score at 10 µM; 1.1% of 310,000 active; AID 2553;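 active = B-score under library mean minus 3 SD, initial fluorescence not abnormally high, positive integrated signal ratio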;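 also: B-score derived from integrated fluorescence ratio over the kinetic read; more negative B-score means stronger inhibition of depolarization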
TRPC4 inh = TRPC4 (mouse) channel inhibition | Q9QUQ5 | HEK293 TRPC4beta/mu-opioid, DAMGO-evoked Fluo4 calcium flux; hits give low values | B-score at 10 µM | 0.39% of 300,000 active | AID 2247;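 active = B-score over 3 SD under the library average, no early fluorescence shift, positive overall ratio signal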
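material = TRPC4beta/mu-opioid receptor HEK293 cell line | probe or stimulus = sequential submaximal and maximal DAMGO stimulation | compound dosing = one concentration per compound | measured by = Fluo4 Ca2+ flux fluorescence | evaluation = integrated fluorescence ratio relative to baseline, converted to per-well B score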
TRPC4 agonist = opens the mouse TRPC4 cation channel. Q9QUQ5. HEK293 TRPC4beta/mu-opioid, Fluo4 calcium fluorescence; hits give high values. B-score at 10 µM. 0.49% of 310,000 active;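 active = B-score above 5 SD of library B-scores, and initial fluorescence ratio not above library mean plus 5 SD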;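 also: positive B-score marks a calcium rise read as TRPC4 activation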
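Assay system: HEK293 stable line with TRPC4beta plus mu-opioid receptor; schedule: 45 min room-temperature Fluo4 loading, 110 s read; technique: kinetic Fluo4 calcium fluorescence; evaluation: integrated baseline-normalised fluorescence ratio, converted to per-well B score; controls: buffer (low) and maximal DAMGO (high)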
TRPC4 spec 2 = second selectivity test of TRPC6 inhibitors: effect on mouse TRPC4; shares compounds with TRPC6 inhibitor; inhibition, % at 10 µM; AID 2776; 42% of 920 active; HEK293 TRPC4/MOR, membrane potential dye fluorescence; channel activated by saturating DAMGO dose;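 active = compounds whose fluorescence signal differed from control wells by over 3 SD, either direction, in both duplicate plates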
TRPC4 spec = mouse TRPC4 off-target activity of TRPC6 inhibitors; shares compounds with TRPC6 inhibitor; activity change, negative = inhibition, % at 10 µM; HEK293 TRPC4/mu-opioid, membrane potential fluorescence; 61% of 920 active; AID 2777;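 active = rise or fall in signal beyond 3 SD of buffer-only wells in both replicate plates, either sign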;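 also: integrated kinetic ratio of fluorescence range over baseline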
HEK293 MPD ctr 2-1 = parental HEK293 nonspecific activity of TRPC6 inhibitors, second screen. AID 2779. shares compounds with TRPC6 inhibitor. 31% of 920 active. parental HEK293 membrane potential dye fluorescence; maximal acetylcholine challenge after compound addition. signal change vs control, % at 10 µM;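 active = membrane potential signal moving either way by over 3 SD of the maximum-effect control, in both duplicate plates, meaning non-specific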
HEK293 MPD ctr-1 = counter-screen for TRPC6 inhibitors: effect in parental HEK293 cells. shares compounds with TRPC6 inhibitor. parental HEK293 membrane potential dye fluorescence. 60% of 920 active. membrane potential signal change, % at 10 µM;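 active = membrane potential signal shifting up or down by more than 3 SD of buffer-only wells, on both duplicate plates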
HEK293 MPD ctr-2 = checks TRPC6 modulator effects in parental HEK293 cells; membrane potential dye fluorescence; membrane potential signal change, % at 10 µM; shares compounds with TRPC6 inhibitor; AID 488924; 51% of 2,400 active;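 active = membrane potential signal moves up or down beyond 5 SD from buffer-only wells, on both duplicate plates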
HEK293 MPD ctr 2-2 = second counter-screen for TRPC6 modulators: effect in parental HEK293 cells; shares compounds with TRPC6 inhibitor; membrane potential dye fluorescence; after compound, maximal acetylcholine stimulation; 14% of 2,400 active; inhibition, % at 10 µM;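 active = membrane potential signal drops by more than 5 SD from the mean control signal, in both duplicate plates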;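 also: plate controls were acetylcholine ECmax control wells for no effect and buffer only wells for full effect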
TRPC4 ctr mod = mouse TRPC4 off-target activity of TRPC6 modulators | percent change from control (negative = decrease, positive = increase), % at 10 µM | HEK293 TRPC4/mu-opioid, membrane potential fluorescence | shares compounds with TRPC6 inhibitor | 69% of 2,400 active;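 active = membrane potential signal moved up or down beyond 5 SD of buffer control wells, in both duplicate plates, actives on both sides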;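 also: plate controls were assay buffer wells for no effect and DAMGO maximal-effect wells for full effect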
TRPC4 ctr inh 2 = second check of whether TRPC6 modulators also affect mouse TRPC4. shares compounds with TRPC6 inhibitor. 55% of 2,400 active. HEK293 TRPC4/mu-opioid, membrane potential dye fluorescence; stimulated with maximal-effect DAMGO. inhibition, % at 10 µM;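 active = drop in membrane potential signal beyond 5 SD of the control wells in both duplicate plates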;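 also: TRPC4 counter screen for TRPC6 hits run under conditions tuned for TRPC6 not TRPC4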
TRPC6 block conf = mouse TRPC6 inhibitor confirmation; AID 488960; inhibition, % at 10 µM; 43% of 3,300 active; shares compounds with TRPC6 inhibitor; HEK293-TRPC6, membrane potential dye, ACh-evoked depolarization;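 active = fluorescence ratio falls more than 5 SD below the full-stimulation control mean, in both duplicate runs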;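 also: integrated fluorescence ratio of peak minus minimum over baseline after agonist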
TRPC6 act conf = confirmation of mouse TRPC6 activators; shares compounds with TRPC6 inhibitor; HEK293-TRPC6 membrane potential dye fluorescence, FDSS; activation, % at 10 µM; 11% of 2,800 active; AID 488961;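 active = ratio signal rise beyond 5 SD above unstimulated control wells' mean, seen in both duplicate runs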;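 also: plate controls were buffer EC0 wells for no effect and acetylcholine ECmax response for full effect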
* marks the source's active call; other numbers are inactive results; i = inactive; x = no result given; ! = a repeat was not active.

SMILES	TRPC4 PAM	TRPC6 activator	TRPC6 inhibitor	TRPC4 inh	TRPC4 agonist	HEK293 MPD ctr-2	HEK293 MPD ctr 2-2	TRPC4 ctr mod	TRPC4 ctr inh 2	TRPC6 block conf	TRPC6 act conf	others
N=c1n(Cc2ccccc2)c2ccccc2n1CC(O)c1ccccc1 (stereo not drawn)	i	i	-7.76*	i	i	x	x	x	x	i	i	TRPC4 spec 2=28.5%*;TRPC4 spec=27.2%*;HEK293 MPD ctr 2-1=i;HEK293 MPD ctr-1=10.4%*
CN(C)CCCN1c2ccccc2Sc2ccc(C(F)(F)F)cc21	i	i	-7.23*	i	i	x	x	x	x	i	i	TRPC4 spec 2=70.5%*;TRPC4 spec=1.5%*;HEK293 MPD ctr 2-1=i;HEK293 MPD ctr-1=i
c1ccc2oc(C3=NNC(=NC4CC4)SC3)cc2c1	i	i	-8.42*	i	i	x	x	x	x	i	i	TRPC4 spec 2=i;TRPC4 spec=i;HEK293 MPD ctr 2-1=i;HEK293 MPD ctr-1=i
Cc1ccn2c(c1)nc(=O)c1cc(S(=O)(=O)N3CCOCC3)ccc12	i	i	i	i	i	x	x	x	x	x	x
O=C(CN1CCN(c2ccccc2F)CC1)NC(=O)NCc1ccccc1	i	i	-5.14*	i	i	i	i	i	i	i	i
COc1cccc(NS(=O)(=O)c2csc(C(N)=O)c2)c1	i	i	i	i	i	x	x	x	x	x	x
CCN(CC)Cc1cc(Nc2ccnc3cc(Cl)ccc23)ccc1O	i	i	-5.72*!	i	i	-184.5%*	i	-33.5%*	51.5%*	i	i
C(#Cc1ccccc1)C[N+]1(CC#Cc2cccc3ccccc23)CCCC1	i	i	-5.54*	i	i	i	i	-14.0%*	i	i	i
CN(C)CCCN(C(=O)CCc1ccccc1)c1nc2c(F)cccc2s1	i	i	i	i	i	x	x	x	x	x	x
COc1ccc(-c2nc3n(c2C)CCC3)cc1	i	i	-5.78*	i	i	-266.5%*	i	-35.5%*	43.5%*	i	i
Cc1ccc(-n2c(SCC(N)=O)nnc2-c2cccnc2)c(C)c1	i	i	i	i	i	x	x	x	x	x	x
CCOc1ccc(NC(=O)c2c(NC(=O)CN3CCN(C)CC3)sc3c2CCC3)cc1	i	i	-8.43*	i	i	x	x	x	x	74.7%*	i	TRPC4 spec 2=46.0%*;TRPC4 spec=-25.8%*;HEK293 MPD ctr 2-1=i;HEK293 MPD ctr-1=-409.0%*
O=C(NCC1CCCO1)c1c(O)c2ccccc2[nH]c1=O (stereo not drawn)	i	i	i	i	i	x	x	x	x	x	x
